# Data as given in PubChem BioAssay AID504382 (The Scripps Research Institute Molecular Screening Center, 2011).
# The campaign covered roughly 2,500 compounds. About 460 (18%) were called active.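 The calls were made as follows: active = mean activation above a cutoff of low control average plus 3 SD from the earlier screen (cut at about 12% in these data); inactive = the rest.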 Not all results are given here.
# Experiment: compound fluorescence interference without thin filaments, confirmation, artefact control for cardiac RTF calcium sensitizer project, biochemical (AID 504382)
# Conditions: IANBD fluorescence interference counterscreen, buffer, EC20 Ca2+; at 7.2 µM; hits give high values; scaled: EC20 calcium 0, EC100 calcium 100
# In short: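 Medium: MOPS buffer, 190 mM, with KCl, MgCl2, EGTA, NTA, DTT, pH 7.20; Dosing: one dose of 7.2 µM, 0.7% DMSO; Probe or stimulus: calcium at EC20 level, 0.472 mM final; Incubation: 15 min, 25 °C; Evaluation: compound fluorescence interference relative to control well signal range; Signal: fluorescence, 480/540 nm.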
row,SMILES,fluorescence artifact activation
1,CCCNC(=O)Cn1c(=O)/c(=C\c2ccc(-c3ccc([N+](=O)[O-])cc3)o2)s/c1=C\C(=O)C(C)(C)C,8.2% (inactive)
2,CCOC(=O)/C(C#N)=C\C=C1C=CN(C)C=C1,0.04% (inactive)
3,COc1ccc(NC(=O)/C(C#N)=C\c2ccc(N3CCOCC3)o2)cc1,8.28% (inactive)
4,O=C(O)CSc1nc2ccccc2nc1Cc1ccccc1F,163% (active)
5,CC(C)(C)NCc1cc(Cl)ccc1OCc1cccs1,13.9% (active)
6,O=C(CSc1ccc(Cl)cc1)Nc1nnc(-c2cccc([N+](=O)[O-])c2)s1,0.01% (inactive)
7,CCN(CC)c1ccc(/C=C/C(=O)C2C(=O)C=C(C)OC2=O)cc1 (configuration not stated),0.16% (inactive)
8,CS(=O)(=O)N(CC(=O)N/N=C/c1ccco1)c1ccccc1Br,48.6% (active)
9,COc1cc(N2CCCC2)c(OC)cc1/C=C(/C#N)c1cccc(Br)c1,-0.03% (inactive)
10,C#CCOCCOCCOCCNc1nc(N2CCN(C(=O)CCCCCCCCCCNC(=O)[C@@H](CCSC)n3cc(CCO)nn3)CC2)nc(N2CCN(C(=O)CCCCCCCCCCNC(=O)[C@H](CCSC)n3cc(CCO)nn3)CC2)n1,0.15% (inactive)
11,Cn1c(C(=O)NCCCN2CCCCCC2)cc2c(=O)n(C)c3ccccc3c21,3.34% (inactive)
12,Cc1c(C(=O)NCc2ccc3c(c2)cc(C)n3C)cccc1[N+](=O)[O-],0.13% (inactive)
13,Cn1c(-c2ccc(C=O)s2)nc2c3ccccc3c3ccccc3c21,5.75% (inactive)
14,c1ccc(-c2nc(-c3ccco3)n3ccccc23)cc1,0.05% (inactive)
15,O=C(Cn1cnc2c(cnn2-c2ccccc2)c1=O)Nc1ccc(S(=O)(=O)N2CCOCC2)cc1,7.41% (inactive)
16,O=C(c1cccs1)N1CCN=C1SCc1cccc(F)c1,0.02% (inactive)
17,Cc1c(Br)c(C(=O)N2CCc3ccccc32)nn1C,0.13% (inactive)
18,COc1ccc(C2=NN(C(=O)COC(=O)c3ccc(NC(=O)CC#N)cc3)C(c3ccco3)C2)cc1 (configuration not stated),2.58% (inactive)
19,COc1ccc(-c2nc(/C=C3\C(C)=Nc4ccccc43)c(O)o2)cc1,1.03% (inactive)
20,COc1cccc(/C=C(/C#N)c2nc3ccccc3[nH]2)c1OC(C)C(=O)O (configuration not stated),0.54% (inactive)
21,Cc1ccc(C2C(C(=O)c3cccs3)=C(O)C(=O)N2c2nnc(C)s2)cc1 (configuration not stated),17.5% (active)
22,Cc1cccc(CSc2ccc(-c3ccco3)nn2)c1,0.5% (inactive)
23,CCC1(CC)C(=O)Nc2ccccc21,-0.02% (inactive)

row,SMILES,fluorescence artifact activation
1,O=C(Cn1ncc2c3ccccc3n(Cc3cccc(Cl)c3)c2c1=O)NCC1CCCO1 (configuration not stated),0.38% (inactive)
2,CCCOc1ccc(-c2nn(-c3ccccc3)cc2/C=C2\SC(N)=NC2=O)cc1,0.02% (inactive)
3,CCOC(=O)c1c(-c2ccccc2Cl)csc1NC(=O)c1cc(S(=O)(=O)N2CCOCC2)ccc1C,-0.04% (inactive)
4,CN(C)c1ccc(/C=C2\SC(N3CCCCC3)=NC2=O)cc1,193% (active)
5,COc1ccc(S(=O)(=O)N2CCC(C(=O)NC(C)CCc3ccccc3)CC2)cc1 (configuration not stated),-0.01% (inactive)
6,CN1C(=O)c2cccc3c(N)ccc(c23)C1=O,0.17% (inactive)
7,O=C(NCCc1ccccc1)c1ccc(Cl)nc1,5.54% (inactive)
8,CCCOc1cc(N(CC)CC)ccc1/C=C(/C#N)c1nc2ccc(C)cc2[nH]1,12.4% (active)
9,COc1cccc(/C=N/Nc2nnc3c(n2)[nH]c2ccccc23)c1OC,0.23% (inactive)
10,CC(C)c1ccc(N2C(=O)/C(=C/N(C)C)SC2=S)cc1,18.9% (active)
11,Fc1ccc(C2=CC(c3ccc(Br)o3)n3ncnc3N2)cc1 (configuration not stated),0.34% (inactive)
12,CCc1ccc(C(=O)Nc2cccnc2Oc2ccc(Cl)cc2)cc1,3.19% (inactive)
13,COc1cc(/C=C(/C#N)C(=O)NCCCc2ccccc2)ccc1OCC(=O)O,0.24% (inactive)
14,Cc1ccccc1-n1nnnc1SCC(C)C,32.8% (active)
15,CCOc1ccc(C(=O)NCC(=O)N2CCC3CCCCC3C2)cc1OCC (configuration not stated),59.4% (active)
16,Nc1ccc2nc3c(=O)n(C4CCCCC4)c(=O)[nH]c3nc2c1,1.78% (inactive)
17,O=C(NCc1ccc(Cl)cc1)C1CCN(c2cnccn2)CC1,16% (active)
18,Cc1cccc(N=Cc2[nH]c3ccc(Br)c(Cl)c3c2O)c1,0.01% (inactive)
19,Nc1ccc2c3c(cccc13)CC2,0.07% (inactive)
20,CC1(C)NC(=O)N(CCCCOc2ccc(Cl)cc2)C1=O,0.28% (inactive)
21,C=C1CCN([C@@H](Cc2ccccc2)C(=O)O)S(=O)(=O)c2ccccc21,4.75% (inactive)
22,Cc1cc(S(=O)(=O)Cc2noc(-c3c(C)noc3C)n2)c(C)cc1Cl,-0.02% (inactive)
23,CN(C)c1ccc(/C=C/C(=O)c2ccc(O)cc2)cc1,-0.03% (inactive)

row,SMILES,fluorescence artifact activation
1,O=C(NCc1ccco1)C1CCC(N2C(=O)C3C4CCC(C4)C3C2=O)CC1 (configuration not stated),0.07% (inactive)
2,CSc1c(CC(=O)NCCO)n(C)c2ccccc12,4.19% (inactive)
3,CCCCCCN1C=CC(=C/C=C(\C#N)C(=O)OCC)C=C1,168% (active)
4,O=C(Cn1c2[n+](c3ccc(C(F)(F)F)cc31)CCCCC2)Nc1ccccc1,0.33% (inactive)
5,COC(=O)N1CCN(S(=O)(=O)c2ccc(F)cc2)CC1,-0.07% (inactive)
6,Cc1c(C(=O)NC2CC2)oc2ccccc12,0.04% (inactive)
7,COCc1cc(=O)[nH]c2cc(NC(=O)C(C)(C)CCl)c(C)cc12,-0.05% (inactive)
8,COc1ccc(OC)c(NC(=O)CNC(=O)Cn2c(C)cc3ccccc3c2=O)c1,1380% (active)
9,O=C(N/N=C/c1ccc([N+](=O)[O-])cc1)c1cc(-c2ccc3c(c2)OCO3)n[nH]1,0.03% (inactive)
10,O=C(CCCN1C(=O)c2ccccc2C1=O)Nc1ccc(S(=O)(=O)N2CCCCC2)cc1,0.02% (inactive)
11,COC(=O)C[n+]1cccc2ccccc21,81.3% (active)
12,CCOC(=O)C1(Cc2cccc(OC)c2)CCN(Cc2ccon2)CC1,1.14% (inactive)
13,CC1CCN(c2ccc3c(c2)S(=O)(=O)c2cccc(C(=O)NC4CCCCC4)c2C3=O)CC1,0.04% (inactive)
14,CCCN1CC=C2C(C#N)=C(N)C(C#N)(C#N)C(c3cccc(OC)c3OC)C2C1 (configuration not stated),0.1% (inactive)
15,CCOc1ccc(NC(=O)c2cccc(OC(=S)N3CCOCC3)c2)cc1,0% (inactive)
16,CCOC(=O)Cc1csc(N(C)C)n1,0.08% (inactive)
17,Cc1ccc2c(c1)c(/C=C/c1cc[n+](C)cc1)c(C)n2C,1.43% (inactive)
18,Cc1cc(C)nc(NC(=O)c2ccc(Cl)c(Cl)c2)n1,0.33% (inactive)
19,NS(=O)(=O)c1ccc(NC(=O)COc2ccc(C(=O)c3ccc(F)cc3)cc2)cc1,545% (active)
20,COC(=O)[C@@]1(Cc2ccc(OC)cc2)[C@@H]2C(=CC(=O)[C@H]2CC(=O)C(=O)N2CCCC2)CN1C(=O)c1ccccc1,15% (active)
21,CN(C)c1ccc(/C=C/c2cc[n+](C)cc2)cc1,14.5% (active)
22,Cc1nccc(-c2cccc(N/N=C(\C#N)C(=O)c3ccccc3)c2)n1,-0.02% (inactive)
23,O=C(Cc1ccccc1)Nn1c(O)c(/C=C2\C=Nc3ccccc32)sc1=S,29.4% (active)

row,SMILES,fluorescence artifact activation
1,Cc1ccc(S(=O)(=O)Nc2nc3ccccc3nc2NCc2ccco2)cc1,2.57% (inactive)
2,CN(C)c1ccc(C2C=C(c3ccc(Cl)cc3OC(F)F)Nc3ncnn32)cc1 (configuration not stated),28.8% (active)
3,CSc1ccc(C2NC(=O)c3c(sc4c3CCN(C)C4)N2)cc1 (configuration not stated),4.52% (inactive)
4,O=[N+]([O-])c1ccc(N/N=C\c2ccccc2OCc2ccccc2)cc1,5.45% (inactive)
5,O=C(Nn1cnnc1)c1cc([N+](=O)[O-])cc([N+](=O)[O-])c1,0.03% (inactive)
6,COc1ccccc1-c1nnc(SCc2nc3ccccc3s2)n1C,7.19% (inactive)
7,COc1ccc(C2c3ccc(O)cc3Oc3ncn(Cc4ccco4)c(=N)c32)cc1 (configuration not stated),0.14% (inactive)
8,CNC(=S)N1N=C(c2ccc(Br)cc2)CC1c1ccc(N(C)C)cc1 (configuration not stated),5.89% (inactive)
9,CC(=O)[C@H]1[C@H](C#N)C[C@H]2[C@@H]3CC=C4C[C@@H](O)CC[C@]4(C)[C@H]3CC[C@@]21C,10.9% (inactive)
10,O=C(O)C1CC(O)CN1C(=O)c1ccco1 (configuration not stated),0.06% (inactive)
11,CN1CCN(S(=O)(=O)c2cccc(C(=O)Oc3cccc(Br)c3)c2)CC1,0.74% (inactive)
12,CCOC(=O)/C(=C\C=C1/Sc2ccccc2N1CC)C(C)=O,0.04% (inactive)
13,COC(C(=O)Nc1c(F)cccc1F)c1ccccc1 (configuration not stated),0.18% (inactive)
14,Cc1ccc(CC2C(=O)N(c3ccc(C)cc3)C(=O)C2C)cc1 (configuration not stated),0.52% (inactive)
15,Cc1ccccc1OCCC(=O)Nc1cc(S(=O)(=O)N2CCCCC2)ccc1N1CCN(C)CC1,4.83% (inactive)
16,COc1cc(-c2c(-c3ccc4c(c3)OCO4)noc2C)ccc1F,6.28% (inactive)
17,O=c1[nH]c2ccccc2nc1/C=C/c1ccc(F)cc1,0.04% (inactive)
18,Cn1cccc1/C=C1\SC(=S)N(NC(=O)c2ccccc2)C1=O,18.2% (active)
19,CCN(CC)c1ccc2c(c1)OC(N)=C(C#N)C2c1cccnc1 (configuration not stated),2.43% (inactive)
20,N#CC1=C(N)OC2=C(CC/C2=C\c2ccccc2Cl)C1c1ccccc1Cl (configuration not stated),125% (active)
21,Cc1[nH]c(=O)c(C#N)c(C)c1Cl,0.06% (inactive)
22,CC1=Nc2ccccc2/C1=C\c1nc(-c2ccc(C(F)(F)F)cc2)oc1O,-0.02% (inactive)
23,COc1ccc(OCCNC(=O)c2ccc(C)cc2)cc1,6.32% (inactive)
